Converted amounts (≈) assume the structure as drawn.
Key:
CHO = experiment: Cytotoxicity against CHO cells assessed as reduction in cell viability by MTT assay; type: cell-based, Cricetulus griseus; settings: chinese hamster
Summary of the method: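 Cytotoxicity was measured in Chinese hamster ovary (CHO) cells and reported as CC50. The selectivity index is CC50 divided by NF54 IC50.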

Plasmodium falciparum [1] = experiment: Antiplasmodial activity against multidrug-sensitive asexual blood stage Plasmodium falciparum NF54 strain assessed as reduction in parasite growth after 72 hrs by NBT reagent based LDH assay; type: functional, organism-based; settings: NF54, 72 h
Plasmodium falciparum [2] = experiment: Antiplasmodial activity against multidrug-resistant asexual blood stage Plasmodium falciparum K1 strain assessed as reduction in parasite growth after 72 hrs by NBT reagent based LDH assay; type: functional, organism-based; settings: K1, 72 h
Summary of the method: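 Asexual blood-stage K1 (multidrug-resistant) parasites were read out by the parasite lactate dehydrogenase (pLDH) assay. […] Most individual values varied less than 2× (maximum 3×).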

[3] = Apparent intrinsic clearance in mouse liver microsomes at 0.1 uM in presence of NADPH by LC-MS/MS analysis; type: ADME, Microsome
Summary of the method: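 Compound was incubated with mouse liver microsomes for 30 min. Apparent intrinsic clearance (CL_int,app) is reported in μL/min/mg.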

[4] = target: Voltage-gated inwardly rectifying potassium channel KCNH2 (Homo sapiens, UniProt Q12809); experiment: Inhibition of human ERG by patch clamp method
Chain of Voltage-gated inwardly rectifying potassium channel KCNH2 (Q12809 whole entry): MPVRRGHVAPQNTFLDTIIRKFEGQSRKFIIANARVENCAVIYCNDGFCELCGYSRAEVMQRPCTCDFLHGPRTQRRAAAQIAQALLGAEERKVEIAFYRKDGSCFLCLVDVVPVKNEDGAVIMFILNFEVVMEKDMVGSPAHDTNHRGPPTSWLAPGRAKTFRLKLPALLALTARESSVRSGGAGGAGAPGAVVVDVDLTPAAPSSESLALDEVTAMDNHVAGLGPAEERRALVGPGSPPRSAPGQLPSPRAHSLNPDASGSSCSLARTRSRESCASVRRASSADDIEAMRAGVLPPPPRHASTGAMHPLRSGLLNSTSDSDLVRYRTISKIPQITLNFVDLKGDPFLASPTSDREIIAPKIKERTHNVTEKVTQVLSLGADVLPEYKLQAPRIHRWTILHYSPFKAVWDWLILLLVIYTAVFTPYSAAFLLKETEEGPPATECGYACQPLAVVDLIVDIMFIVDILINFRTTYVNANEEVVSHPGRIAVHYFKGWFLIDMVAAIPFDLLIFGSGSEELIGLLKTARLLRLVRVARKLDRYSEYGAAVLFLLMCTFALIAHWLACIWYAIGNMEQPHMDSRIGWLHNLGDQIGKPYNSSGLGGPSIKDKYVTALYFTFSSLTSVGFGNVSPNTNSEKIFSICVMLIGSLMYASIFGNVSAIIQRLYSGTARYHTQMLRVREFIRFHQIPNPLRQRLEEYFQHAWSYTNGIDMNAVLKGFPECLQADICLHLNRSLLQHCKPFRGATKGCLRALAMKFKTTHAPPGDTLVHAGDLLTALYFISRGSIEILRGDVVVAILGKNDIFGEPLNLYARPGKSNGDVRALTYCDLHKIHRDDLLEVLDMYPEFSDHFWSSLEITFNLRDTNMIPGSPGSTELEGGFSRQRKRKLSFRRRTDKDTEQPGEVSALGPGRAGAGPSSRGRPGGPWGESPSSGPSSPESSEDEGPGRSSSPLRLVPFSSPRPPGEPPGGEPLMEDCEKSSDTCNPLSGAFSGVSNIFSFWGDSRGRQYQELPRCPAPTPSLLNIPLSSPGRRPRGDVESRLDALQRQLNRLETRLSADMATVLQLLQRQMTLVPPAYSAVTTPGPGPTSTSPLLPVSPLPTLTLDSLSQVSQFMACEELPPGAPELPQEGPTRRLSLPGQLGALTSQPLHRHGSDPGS

[5] = Aqueous solubility of compound in phosphate buffer saline at pH 6.5 incubated for 20 hrs under shaking condition by shake-flask method based HPLC-DAD analysis; type: physicochemical; settings: phosphate buffered saline
Summary of the method: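 Equilibrium aqueous solubility was measured at pH 6.5 using a miniaturized shake-flask method.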

Hemozoin = experiment: Inhibition of beta-hematin formation assessed as reduction in hemozoin formation incubated for 5 hrs by NP40 detergent-mediated assay
Summary of the method: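 Synthetic hemozoin (β-hematin) formation is driven by the detergent Nonidet P-40. Pyridine is then added to detect unreacted hematin. IC50 is derived from this read-out.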

Plasmodium falciparum [6] = experiment: Antiplasmodial activity against late stage (IV/V) Plasmodium falciparum NF54 gametocytes at 5 uM incubated for 48 hrs under hypoxia condition by luciferase reporter gene assay relative to control; type: functional
Plasmodium berghei = experiment: Antiplasmodial activity against luciferase-expressing Plasmodium berghei sporozoites liver stage infected in human HepG2 cells expressing GFP-CD81 fusion protein incubated for 48 hrs by luciferase reporter gene based bioluminescence assay; type: functional, organism-based; settings: HepG2, 48 h
Summary of the method: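 Liver-stage activity was measured in vitro with rodent P. berghei sporozoites. Values are the mean of 3 technical replicates from the luciferase assay; individual values varied less than 2×.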

Plasmodium falciparum [7] = experiment: Antiplasmodial activity against late stage (IV/V) Plasmodium falciparum NF54 gametocytes incubated for 48 hrs under hypoxia condition by luciferase reporter gene assay; type: functional, organism-based; settings: NF54, 48 h
Plasmodium falciparum [8] = experiment: Antiplasmodial activity against early stage (I to III) Plasmodium falciparum NF54 gametocytes incubated for 48 hrs under hypoxia condition by luciferase reporter gene assay; type: functional, organism-based; settings: NF54, 48 h
Plasmodium falciparum [9] = experiment: Antiplasmodial activity against early ring-stage synchronized Plasmodium falciparum assessed as decrease in hemozoin formation after 32 hrs by Giemsa-staining based haemocytometric counting method; type: functional, organism-based
Plasmodium falciparum [10] = experiment: Antiplasmodial activity against early ring-stage synchronized Plasmodium falciparum assessed as increase in free heme after 32 hrs by Giemsa-staining based haemocytometric counting method; type: functional, organism-based
Summary of the method: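 Whole-parasite cell fractionation assay run as a dose response. Free heme and hemozoin were measured intracellularly across increasing compound concentrations.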

[11] = Terminal half life in Balb/C mouse at 20 mg/kg, po by LC-MS/MS analysis; type: ADME, organism-based; settings: in vivo, read-out: beta t1/2 (converted)
Summary of the method: (§1)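 Healthy Balb/c mice were given the compound i.v. or orally. Parameters come from non-compartmental analysis: AUC from 0 h to t_last, blood clearance, volume at steady state, terminal half-life, Tmax. Oral bioavailability F is derived from the i.v. and p.o. data.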

[12] = Clearance in Balb/C mouse blood at 2 mg/kg, iv by LC-MS/MS analysis; type: ADME, organism-based; settings: whole blood
Summary of the method: (§2)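 Healthy Balb/c mice dosed i.v. or orally. Parameters come from non-compartmental analysis of compound concentration over time. […] Clearance is blood clearance (CL_b).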

[13] = Cmax in Balb/C mouse at 2 mg/kg, iv by LC-MS/MS analysis; type: ADME, organism-based; design: route intravenous, dose 2 mg/kg; settings: in vivo; summary of the method: as §2
[14] = Volume of distribution at steady state in Balb/C mouse at 2 mg/kg, iv by LC-MS/MS analysis; type: ADME, organism-based; settings: in vivo, read-out: Vdss; summary of the method: as §1
[15] = AUC (0 to t) in Balb/C mouse at 20 mg/kg, po by LC-MS/MS analysis; type: ADME, organism-based; design: dose 20 mg/kg; settings: in vivo; summary of the method: as §2
[16] = Ratio of unbound average drug concentration in Balb/c mouse at 20 mg/kg, po measured at 24 hrs to IC50 for antiplasmodial activity against multidrug-sensitive Plasmodium falciparum NF54 asexual blood stage assessed as reduction in parasite growth after 72 hrs by LDH assay; type: organism-based; settings: in vivo
[17] = AUC (0 to t) in Balb/C mouse at 2 mg/kg, iv by LC-MS/MS analysis; type: ADME, organism-based; design: dose 2 mg/kg; settings: in vivo; summary of the method: as §2
[18] = Cmax in Balb/C mouse at 20 mg/kg, po by LC-MS/MS analysis; type: ADME, organism-based; design: route oral, dose 20 mg/kg; settings: in vivo; summary of the method: as §2
[19] = Oral bioavailability in Balb/C mouse at 20 mg/kg by LC-MS/MS analysis; type: ADME, organism-based; settings: in vivo; summary of the method: as §1
[20] = Selectivity index, ratio of CC50 for cytotoxicity against CHO cells assessed as reduction in cell viability to IC50 for antiplasmodial activity against multidrug-sensitive Plasmodium falciparum NF54 assessed as reduction in parasite growth; type: toxicity, cell-based; settings: hamster, read-out: Ratio CC50/IC50
[21] = Terminal half life in Balb/C mouse at 2 mg/kg, iv by LC-MS/MS analysis; type: ADME, organism-based; settings: in vivo, read-out: beta t1/2 (converted); summary of the method: as §1
[22] = Tmax in Balb/C mouse at 20 mg/kg, po by LC-MS/MS analysis; type: ADME, organism-based; settings: in vivo; summary of the method: as §1
[23] = Selectivity ratio of IC50 for antiplasmodial activity against luciferase-expressing Plasmodium berghei sporozoites liver stage infected in human HepG2 cells expressing GFP-CD81 fusion protein to IC50 for antiplasmodial activity against multidrug-sensitive Plasmodium falciparum NF54; type: functional
[24] = Intrinsic clearance in Balb/c mouse at 20 mg/kg, po by LC-MS/MS analysis; type: ADME, organism-based; settings: in vivo
[25] = Dissociation constant, pKa of compound; type: physicochemical

SMILES	CC50 (CHO) [nM]	IC50 (Plasmodium falciparum [1]) [nM]	IC50 (Plasmodium falciparum [2]) [nM]	solubility thermodynamic at 20 h [5] [µM]	half-life [11] [h]	clearance [12] [mL/min/kg]	Cmax [13] [nM]	Vd [14] [L/kg]	AUCt [15] [µM·h]	Ratio [16]	AUCt [17] [µM·h]	Cmax [18] [nM]	bioavailability [19] [%]	selectivity ratio [20]	half-life [21] [h]	Tmax [22] [h]	other results
CN1CCCN(c2nccc3[nH]c(-c4ccc(F)c(F)c4)nc23)CC1	14000	61	100	170 (≈ 58.4 µg/mL)													CLH [3]: 145 µL/min/mg; IC50 [4]: 400 nM
NC1CCN(c2nccc3[nH]c(-c4cccc(OC(F)(F)F)c4)nc23)CC1	42000	73	1200	200 (≈ 75.5 µg/mL)													IC50 (Hemozoin): 148000 nM; inhibition at 5 µM (Plasmodium falciparum [6]): 95%; IC50 (Plasmodium berghei): 14000 nM; IC50 (Plasmodium falciparum [7]): 2800 nM; IC50 (Plasmodium falciparum [8]): 780 nM; Activity (Plasmodium falciparum [9]): Dose-dependent effect; Activity (Plasmodium falciparum [10]): Dose-dependent effect
Cn1ccnc1N1CCN(CC2CCN(c3nccc4[nH]c(-c5cc(F)cc(F)c5)nc34)CC2)CC1	33000	29	53	135 (≈ 66.5 µg/mL)	9.2	9	1600	6	19	1.5	7.88	1700	24	1140	12.2	2.3	
Fc1ccc(-c2nc3c(N4CCC(CN5CCOCC5)CC4)nccc3[nH]2)cc1F	35000	51	120	85 (≈ 35.1 µg/mL)	13.5	19.6	300	20	34.6	4.6	4.17	3700	83	690	25.8	0.7	inhibition at 5 µM (Plasmodium falciparum [6]): 0%; IC50 (Plasmodium berghei): 290 nM; Ratio IC50 [23]: <=6; IC50 (Plasmodium falciparum [8]): 1300 nM; IC50 [4]: ≤ 3000 nM
CN1CCC(N2CCN(c3nccc4[nH]c(-c5ccc(F)c(F)c5)nc34)CC2)CC1	33000	71	260	200 (≈ 82.5 µg/mL)	10.8	11.4	1700	4.3	6.63	0.9	6.77	1100	11	460	8.2	2.3	CL [24]: 54 mL/min/kg
Fc1cc(F)cc(-c2cc3c(N4CCC(N5CCOCC5)CC4)nccc3[nH]2)c1																	pKa [25]: 8.2
CN1CCC(N2CCCN(c3nccc4[nH]c(-c5ccc(F)c(F)c5)nc34)CC2)CC1	17000	35	220	200 (≈ 85.3 µg/mL)										490			CLH [3]: > 200 µL/min/mg
CN1CCN(CC2CCN(c3nc(C#N)cc4[nH]c(-c5cc(F)cc(F)c5)nc34)CC2)CC1		77	49	< 5													IC50 (Hemozoin): 8500 nM

From ChEMBL document CHEMBL4699593, “Identification of 2,4-Disubstituted Imidazopyridines as Hemozoin Formation Inhibitors with Fast-Killing Kinetics and In Vivo Efficacy in the Plasmodium falciparum NSG Mouse Model” (J Med Chem, 2020)
